Screening data (PubChem BioAssay)
STAT3 blocker: STAT3 signaling inhibition; U3A cells, IL-6 STAT3-luciferase reporter, luminescence; host cell line lacks STAT1; inhibition, % at 5.5 µM; hit rate 0.89% among 190,000; AID 862;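 active = inhibition above the mean inhibition across all screened compounds plus 3 SD, cut at about 44% in these data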
C8 TRAIL sens: sensitizes caspase-8 expressing cells to TRAIL | AID 624354 | NB7+C8 cells + TRAIL, ATPlite viability luminescence | hit rate 1% among 360,000 | inhibition (viability loss, TRAIL sensitization), % at 10 µM;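 active = compounds causing at least 50% loss of cell viability in the single-dose screen, relative to plate controls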
STAT1 inh: STAT1 signaling inhibition | NIH 3T3 STAT1-luciferase reporter, IFN-gamma, luminescence | inhibition, % at 5.5 µM | hit rate 0.35% among 200,000;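 active = inhibition above a set limit, the mean inhibition across all tested compounds plus 3 SD, cut at about 34% in these data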
PPC-1+TRAIL kill: kills PPC-1 cancer cells in the presence of TRAIL; PPC-1 cells + TRAIL, ATPLite viability luminescence; cell killing (% activity), % at 4 µM or 5 µM; hit rate 0.41% among 220,000;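 active = cell killing above 50% in the first pass at 4 µM, then a duplicate retest at 5 µM averaging 50% or more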
STAT3 activator: activators of IL-6 induced STAT3 signaling | U3A cells, IL-6 STAT3-luciferase reporter, luminescence; 100% = signal with IL-6 EC80 alone | activation (% of control), % at 5.6 µM | hit rate 0.91% among 190,000 | AID 871;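 active = activation above the screen-wide mean of compound activation plus 3 SD, cut at about 130% in these data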
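Material: human STAT1-deficient U3A cells with stable STAT3-luciferase reporter / Probe or stimulus: IL-6 stimulus at 33 ng/mL final / Schedule: 1 h compound pre-exposure, 6 h IL-6 stimulation, 37 °C / Technique: luminescence / Read-out basis: percent of IL-6-only median luminescence / Control set: IL-6-only high control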
Numbers stand for hits. In the library only some 1.8% were active in any assay of this set; here they are far more common.

Screening Nc1ncnc2c1ccn2[C@@H]1O[C@H](CO)[C@@H](O)[C@H]1O returned C8 TRAIL sens 88.0.
Screening CN(Cc1c[nH]c2ccccc12)C1CCCCC1 returned STAT3 blocker inactive, C8 TRAIL sens inactive, STAT1 inh inactive, PPC-1+TRAIL kill inactive and STAT3 activator inactive.
CCn1nc(/C=C/c2ccccc2)nc2c(=O)n(C)c(=O)nc1-2 was read as STAT3 blocker 73.7, C8 TRAIL sens inactive, STAT1 inh 86.2, PPC-1+TRAIL kill inactive and STAT3 activator inactive.
For CC(=O)OC(C)(C)/C=C/C(=O)[C@](C)(O)[C@H]1[C@H](O)C[C@@]2(C)[C@@H]3CC=C4[C@H](C[C@H](O)C(=O)C4(C)C)[C@]3(C)C(=O)C[C@]12C the results were STAT3 blocker inactive, C8 TRAIL sens inactive, STAT1 inh inactive, PPC-1+TRAIL kill 50.1 and STAT3 activator inactive.
CCC1(C)OC(c2ccccc2)=C/C(=C/C=C2C(=O)NC(=O)NC2=O)O1 (centres undefined) was read as STAT3 blocker inactive, C8 TRAIL sens inactive, STAT1 inh inactive, PPC-1+TRAIL kill inactive and STAT3 activator inactive.
CCCc1cc(=O)oc2cc(OCC(=O)N3CCC(C(=O)O)(c4ccccc4)CC3)ccc12 was read as C8 TRAIL sens inactive.
CC(=O)OC1(C)CC(C)C(=O)C(C(O)CC2CC(=O)NC(=O)C2)C1 (centres undefined) was read as C8 TRAIL sens 73.7.
`CC(=O)OC1CC(OC2C(O)CC(OC3C(O)CC(OC4CCC5(C)C(CCC6C5CCC5(C)C(C7=CC(=O)OC7)CCC65O)C4)OC3C)OC2C)OC(C)C1OC1OC(CO)C(O)C(O)C1O` (centres undefined) gave C8 TRAIL sens 65.8.
Screening Cc1cc(-c2ccccc2)cc(-c2ccccc2)[n+]1CCc1ccccc1 returned C8 TRAIL sens inactive.
`CCOc1ccc(-n2c(-c3cccs3)nc3ccccc3c2=O)cc1` gave STAT3 blocker inactive, C8 TRAIL sens inactive, STAT1 inh inactive, PPC-1+TRAIL kill inactive and STAT3 activator inactive.
For c1ccc2c(CNC3CCCCC3)c[nH]c2c1 the results were STAT3 blocker inactive, STAT1 inh inactive, PPC-1+TRAIL kill inactive and STAT3 activator 136.7.
Screening COc1ccccc1C1CC2CCC(C1OC(C)=O)N2Cc1ccccc1 (centres undefined) returned C8 TRAIL sens inactive.
Screening Clc1ccc(C[n+]2c(-c3ccccc3)cc(-c3ccccc3)cc2-c2ccccc2)cc1 returned C8 TRAIL sens 68.9.
`CCn1nc(-c2cccs2)nc2c(=O)n(C)c(=O)nc1-2` gave C8 TRAIL sens 95.2 and PPC-1+TRAIL kill inactive.
`CCC(C)C1NC(=O)C(NC(=O)C(CC(C)C)N(C)C(=O)C2CCCN2C(=O)C(C)O)C(C)OC(=O)C(Cc2ccc(OC)cc2)N(C)C(=O)C2CCCN2C(=O)C(CC(C)C)NC(=O)[C@H](C)C(=O)[C@H](C(C)C)OC(=O)CC1O` (some centres undefined) gave C8 TRAIL sens 81.9.
Screening C[CH2][Hg][S]c1ccccc1C(=O)O returned C8 TRAIL sens 61.9.
Screening C[C@@H]1C[C@@H]([C@H](O)CC2CC(=O)NC(=O)C2)C(=O)[C@@H](C)C1 returned C8 TRAIL sens inactive.
Screening COC(=O)C12OCC34C(CC5C(C)=C(O)C(=O)CC5(C)C3C(O)C1O)OC(=O)C(OC(=O)/C=C(\C)C(C)C)C24 (centres undefined) returned C8 TRAIL sens 57.7.
`CCn1c(P(C)(=O)O)nc2cc(NC(=O)c3ccccc3F)ccc21` gave STAT3 blocker inactive, C8 TRAIL sens inactive, STAT1 inh inactive, PPC-1+TRAIL kill inactive and STAT3 activator inactive.
CC(=O)c1ccc(OCC(=O)N2CCCC(N(C)Cc3ccccc3)C2)cc1 (centres undefined) was read as C8 TRAIL sens inactive.
Screening CC(C(=O)c1c[nH]c2ccccc12)N1CCc2ccccc2C1 (centres undefined) returned STAT3 blocker inactive, C8 TRAIL sens inactive, STAT1 inh inactive, PPC-1+TRAIL kill inactive and STAT3 activator 134.0.
For CC(=O)OC(C)(C)/C=C/C(=O)C(C)(O)C1[C@H](O)C[C@@]2(C)C3CC=C4C(CC[C@@H](O)C4(C)C)[C@]3(CO)C(=O)C[C@]12C (some centres undefined) the results were C8 TRAIL sens 53.1.
